≈ marks a conversion by molar mass, not a printed value.
Columns and labels:
[1] = target: T1, Orexin receptor type 2 (Homo sapiens, UniProt O43614); assay: Displacement of [3H]-(S)-N-(2-(1H-pyrrol-1-yl)phenyl)-1-(2-(1-methyl-1H-benzo[d]imidazol-2-ylthio)acetyl)pyrrolidine-2-carboxamide from human OX2R expressed in CHOK1 cells by radioligand binding assay; type: cell-based, CHO-K1
T1 sequence (O43614 whole entry): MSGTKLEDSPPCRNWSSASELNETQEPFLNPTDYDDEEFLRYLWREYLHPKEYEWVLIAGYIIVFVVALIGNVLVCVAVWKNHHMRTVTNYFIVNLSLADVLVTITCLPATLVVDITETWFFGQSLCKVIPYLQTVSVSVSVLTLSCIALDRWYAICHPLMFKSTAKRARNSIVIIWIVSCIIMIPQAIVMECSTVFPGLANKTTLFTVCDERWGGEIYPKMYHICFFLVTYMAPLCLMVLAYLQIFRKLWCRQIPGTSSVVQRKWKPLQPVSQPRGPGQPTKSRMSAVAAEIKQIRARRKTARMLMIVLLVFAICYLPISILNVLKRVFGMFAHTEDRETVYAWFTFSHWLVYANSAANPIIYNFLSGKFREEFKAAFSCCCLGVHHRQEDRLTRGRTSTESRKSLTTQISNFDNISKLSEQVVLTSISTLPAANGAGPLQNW
Outline: (§1)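 Radioligand competition binding on membranes from CHO-K1 cells overexpressing the human orexin receptor.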

[2] = target: T2, Orexin/Hypocretin receptor type 1 (Homo sapiens, UniProt O43613); assay: Displacement of [3H]-(S)-N-(biphenyl-2-yl)-1-(2-(1-methyl-1H-benzo[d]imidazol-2-ylthio)acetyl)pyrrolidine-2-carboxamide from human OX1R expressed in CHOK1 cells by radioligand binding assay; type: cell-based, CHO-K1; outline: as §1
T2 sequence (O43613 whole entry): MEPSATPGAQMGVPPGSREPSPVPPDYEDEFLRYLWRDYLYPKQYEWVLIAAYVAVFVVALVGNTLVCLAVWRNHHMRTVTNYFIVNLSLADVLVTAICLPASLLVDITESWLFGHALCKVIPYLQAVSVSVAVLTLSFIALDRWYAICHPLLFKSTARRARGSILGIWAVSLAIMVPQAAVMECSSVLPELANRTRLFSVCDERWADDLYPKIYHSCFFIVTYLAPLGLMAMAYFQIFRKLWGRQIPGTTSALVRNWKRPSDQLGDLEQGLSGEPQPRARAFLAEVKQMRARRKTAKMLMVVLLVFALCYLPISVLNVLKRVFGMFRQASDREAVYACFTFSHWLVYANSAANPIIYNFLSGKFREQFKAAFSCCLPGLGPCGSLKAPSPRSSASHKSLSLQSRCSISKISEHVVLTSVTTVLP

[3] = tested on: CHO-K1; assay: Selectivity index, ratio of IC50 for human OX1R expressed in CHOK1 cells to IC50 for human OX2R expressed in CHOK1 cells by FLIPR assay; type: cell-based
Outline: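 Ratio of OX1R FLIPR IC50 to OX2R FLIPR IC50. Both come from Ca2+-flux assays on human orexin receptors expressed in CHO-K1 cells, each averaged over n ≥ 2 experiments.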

[4] = target: T2, Orexin/Hypocretin receptor type 1; assay: Antagonist activity against human OX1R expressed in CHOK1 cells assessed as inhibition of orexin A-induced […] Ca2+ mobilization by FLIPR assay; type: functional, cell-based, CHO-K1
Outline: (§2)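 Cell-based FLIPR assay measuring Ca2+ flux as the functional read-out of orexin receptor antagonism. Target is the human orexin receptor expressed in CHO-K1 cells.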

[5] = target: T1, Orexin receptor type 2; assay: Antagonist activity against human OX2R expressed in CHOK1 cells assessed as inhibition of orexin A-induced […] Ca2+ mobilization by FLIPR assay; type: functional, cell-based, CHO-K1; outline: as §2
[6] = Intrinsic clearance in human microsomes; type: ADME, Microsome
[7] = Lipophilicity, log D of the compound by HPLC method; type: physicochemical
[8] = Solubility of the compound at pH 7; type: physicochemical; settings: buffer
[9] = Clearance in dog at 10 mg/kg, po or 2 mg/kg, iv; type: ADME, organism-based, Canis lupus familiaris; settings: in vivo
Outline: (§3)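 Dog pharmacokinetics determined after intravenous and oral administration.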

[10] = Oral bioavailability in Wistar Han rat at 10 mg/kg; type: ADME, organism-based; settings: in vivo
Outline: (§4)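 Pharmacokinetics in Wistar Han rats (n = 2) after intravenous and oral dosing. Oral dose was 10 mg/kg in PEG400:Tween80/water 40:10:50. IV dose was 2 mg/kg in DMSO/PEG400/water 20:60:20.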

[11] = Oral bioavailability in dog at 10 mg/kg; type: ADME, organism-based, Canis lupus familiaris; settings: in vivo; outline: as §3
[12] = Half life in dog at 10 mg/kg, po or 2 mg/kg, iv; type: ADME, organism-based, Canis lupus familiaris; settings: in vivo; outline: as §3
[13] = Clearance in Wistar Han rat at 10 mg/kg, po or 2 mg/kg, iv; type: ADME, organism-based; settings: in vivo; outline: as §4
[14] = Volume of distribution at steady state in Wistar Han rat at 10 mg/kg, po or 2 mg/kg, iv; type: ADME, organism-based; settings: in vivo, read-out: Vdss; outline: as §4
[15] = Volume of distribution at steady state in dog at 10 mg/kg, po or 2 mg/kg, iv; type: ADME, organism-based, Canis lupus familiaris; settings: in vivo, read-out: Vdss; outline: as §3
[16] = Half life in Wistar Han rat at 10 mg/kg, po or 2 mg/kg, iv; type: ADME, organism-based; settings: in vivo; outline: as §4
[17] = tested on: Plasma; assay: Stability in rat plasma; type: ADME, cell-free
[18] = tested on: Plasma; assay: Stability in human plasma; type: ADME, cell-free

Structure (SMILES) | Ki [1] [nM] | Ki [2] [nM] | Ratio IC50 [3] | IC50 [4] [nM] | IC50 [5] [nM] | other results
COC(=O)c1ccnc(O[C@@H]2CC[C@@H](C)N(C(=O)c3ccccc3-n3nccn3)C2)c1 | 3.9 | 310 | 82 | 1800 | 22 | 
C[C@@H]1CC[C@@H](Oc2cc(C#N)ccn2)CN1C(=O)c1ccccc1CC(F)(F)F |  |  | > 312 | > 10000 | 32 | CLint scaled [6]: 132 mL/min/kg; logD ([7]; read-out: logD): 3.6; solubility ([8]; read-out: solubility): 95 µM (≈ 38.3 µg/mL)
C[C@@H]1CC[C@@H](Oc2cc(C(=O)N(C)C)ccn2)CN1C(=O)c1ccccc1-n1nccn1 | 6.5 | 470 | > 105 | > 10000 | 95 | 
C[C@@H]1CC[C@@H](Oc2cc(-c3ccccc3)ccn2)CN1C(=O)c1ccccc1-n1nccn1 | 3.8 | 360 | 54 | 2400 | 45 | 
C[C@@H]1CC[C@@H](Oc2cc(C#N)ccn2)CN1C(=O)c1ccccc1OC(F)F |  |  | > 314 | > 10000 | 37 | CLint scaled [6]: 43 mL/min/kg; logD [7]: ND(Insoluble); solubility [8]: Insoluble
CCc1ccnc(O[C@@H]2CC[C@@H](C)N(C(=O)c3ccccc3-n3nccn3)C2)c1 | 0.6 | 57 | 28 | 310 | 11 | 
Cc1ccnc(O[C@@H]2CC[C@@H](C)N(C(=O)c3ccccc3-n3nccn3)C2)c1 | 2.6 | 166 | 49 | 788 |  | 
Cc1cccc(O[C@@H]2CC[C@@H](C)N(C(=O)c3ccccc3-n3nccn3)C2)n1 | 7.6 | 12 | 23 | 745 | 33 | 
CCOC(=O)c1ccccc1C(=O)N1C[C@H](Oc2cc(C#N)ccn2)CC[C@H]1C |  |  | 349 | 7100 | 21 | CLint scaled [6]: 37 mL/min/kg; logD ([7]; read-out: logD): 3.2; solubility ([8]; read-out: solubility): 121 µM (≈ 47.6 µg/mL)
C[C@@H]1CC[C@@H](Oc2cc(Cl)ccn2)CN1C(=O)c1ccccc1-n1nccn1 | 1.4 | 120 | 51 |  | 11 | 
C[C@@H]1CC[C@@H](Oc2ccccn2)CN1C(=O)c1ccccc1-n1nccn1 | 2400 | 14000 |  |  |  | 
CC(C)OC(=O)c1ccccc1C(=O)N1C[C@H](Oc2cc(C#N)ccn2)CC[C@H]1C |  |  | 87 | 3300 | 38 | logD ([7]; read-out: logD): 3.6; solubility ([8]; read-out: solubility): 115 µM (≈ 46.9 µg/mL)
C[C@@H]1CC[C@@H](Oc2cc(N(C)C)ccn2)CN1C(=O)c1ccccc1-n1nccn1 | 4.5 | 1400 | 12 | 1500 | 130 | 
C[C@@H]1CC[C@@H](Oc2cc(F)ccn2)CN1C(=O)c1ccccc1-n1nccn1 | 3.9 | 430 | 68 |  |  | 
COc1ccnc(O[C@@H]2CC[C@@H](C)N(C(=O)c3ccccc3-n3nccn3)C2)c1 | 1.3 | 140 | 49 |  |  | 
CSc1ccnc(O[C@@H]2CC[C@@H](C)N(C(=O)c3ccccc3-n3nccn3)C2)c1 | 0.2 | 39 | 16 | 110 | 6.7 | 
Cc1cccnc1O[C@@H]1CC[C@@H](C)N(C(=O)c2ccccc2-n2nccn2)C1 | 621 | 4760 |  |  |  | 
C[C@@H]1CC[C@@H](Oc2cc(I)ccn2)CN1C(=O)c1ccccc1-n1nccn1 | 0.4 | 59 | 57 |  | 7.2 | 
C[C@@H]1CC[C@@H](Oc2cc(Br)ccn2)CN1C(=O)c1ccccc1-n1nccn1 | 1.8 | 130 | 37 | 380 | 10 | 
C[C@@H]1CC[C@@H](Oc2cc(C(F)(F)F)ccn2)CN1C(=O)c1ccccc1-n1nccn1 | 0.2 | 64 | 21 | 370 |  | 
C#Cc1ccnc(O[C@@H]2CC[C@@H](C)N(C(=O)c3ccccc3-n3nccn3)C2)c1 | 0.6 | 49 | 23 | 240 | 10 | 
C[C@@H]1CC[C@@H](Oc2cc(C#N)ccn2)CN1C(=O)c1ccccc1-n1nccn1 |  | 830 | 293 | 3800 | 13 | CLint scaled [6]: 16 mL/min/kg; clearance [9]: 27 mL/min/kg; bioavailability [10]: 17%; bioavailability [11]: 13%; half-life [12]: 1.1 h; logD ([7]; read-out: logD): 3; clearance [13]: 18 mL/min/kg; solubility ([8]; read-out: solubility): 148 µM (≈ 57.5 µg/mL); Vd [14]: 1.7 L/kg; Vd [15]: 1.5 L/kg; half-life [16]: 1.7 h
Cc1ccc(O[C@@H]2CC[C@@H](C)N(C(=O)c3ccccc3-n3nccn3)C2)nc1 | 2.6 | 37 | 16 | 142 | 9 | 
C[C@@H]1CC[C@@H](Oc2cc(S(C)(=O)=O)ccn2)CN1C(=O)c1ccccc1-n1nccn1 | 0.9 | 350 | 33 | 510 | 16 | 
COC(=O)c1ccccc1C(=O)N1C[C@H](Oc2cc(C#N)ccn2)CC[C@H]1C |  |  | > 490 | 10000 | 21 | CLint scaled [6]: < 16 mL/min/kg; Stability [17]: Unstable; Stability [18]: Unstable; logD ([7]; read-out: logD): 2.9; solubility ([8]; read-out: solubility): 151 µM (≈ 57.3 µg/mL)
Cc1nc(-c2ccccc2C(=O)N2C[C@H](Oc3cc(C#N)ccn3)CC[C@H]2C)no1 |  |  | 361 | 8400 | 25 | CLint scaled [6]: 23 mL/min/kg; clearance [9]: 4.6 mL/min/kg; bioavailability [10]: 26%; bioavailability [11]: 54%; half-life [12]: 1.5 h; logD ([7]; read-out: logD): 3; clearance [13]: 30 mL/min/kg; solubility ([8]; read-out: solubility): 162 µM (≈ 65.4 µg/mL); Vd [14]: 1.3 L/kg; Vd [15]: 0.54 L/kg; half-life [16]: 1.3 h
